Published values collected from several papers.

With `C=CC(=O)N1CCN(c2nc(=O)n(-c3c(C)ccnc3C(C)C)c3nc(-c4c(O)cccc4F)c(F)cc23)[C@@H](C)C1` the IC50 was 0.00775 µM (Calu-1; cell growth or viability, ATP luminescence).
With `CC1(C)CCC(CN2CCN(c3ccc(C(=O)NS(=O)(=O)c4ccc(NCC5CCOCC5)c([N+](=O)[O-])c4)c(Oc4cnc5[nH]ccc5c4)c3)CC2)=C(c2ccc(Cl)cc2)C1` the IC50 was 5.38 µM (SU-DHL-8; cell growth or viability, ATP luminescence; 48 h).
`O=C(O)c1cccnc1Nc1cccc(C(F)(F)F)c1` has a GI50 of over 40 µM (NCI-H226; cell growth or viability, CCK-8; 72 h).
With `CN(C)C(=O)c1cc2cnc(Nc3ccc(N4CCNCC4)cn3)nc2n1C1CCCC1` the IC50 was 1.67 µM (human Neutrophil; reactive oxygen species, inhibitor).
With `C=C(F)C(=O)N1CCN(c2nc(OC[C@@H]3CCCN3C)nc3c2CCN(c2cccc4cccc(Cl)c24)C3)C[C@@H]1CC#N` the IC50 was 0.0409 µM (Calu-1; cell growth or viability, ATP luminescence; 3D culture).
With `C=CC(=O)c1cccnc1Nc1cc(C(F)(F)F)ccc1OCc1ccccc1` the GI50 was 12.8 µM (NCI-H226; cell growth or viability, CCK-8; 72 h).
With `O=C(O)c1ccc2c(c1)nc(Nc1cccc(Cl)c1)c1ccncc12` the IC50 was 14.2 µM (NCI-H226; cell growth or viability, resazurin; 48 h).
The IC50 of `CC(C)c1ccccc1[C@@H]1CCCN1C1CC2(CCN(c3ccc(C(=O)NS(=O)(=O)c4ccc(NC[C@H]5CC[C@](C)(O)CC5)c([N+](=O)[O-])c4)c(Oc4cnc5[nH]ccc5c4)c3)CC2)C1` is reported as 0.013 µM (MINO; cell growth or viability, ATP luminescence; 48 h).
The EC50 of `C=CC(=O)NC1CCN(c2ncc3ncnc(Nc4ccc(Oc5ccc6c(c5)ncn6C)c(C)c4)c3n2)CC1` is reported as 1.15 µM (Hs766T; cell growth or viability).
